Bioassay records as filed in PubChem.
TLR9-MyD88 block – inhibitors of TLR9-MyD88 association in cells, primary screen, cell-based, CHO, BLA complementation, fluorescence; Toll-like receptor 9 (Homo sapiens) + Myeloid differentiation primary response protein …; CCF4 FRET ratio; inhibition, % at 4.98 µM; 340,000 compounds, 0.21% hits;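 active means inhibition above the mean over all tested compounds plus 3 SD, cut at about 21% in these data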;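 further: 0% = DMSO only wells and 100% = clavulanate BLA inhibitor control wells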
UPR XBP1 act – activators of adaptive XBP1 UPR arm, primary screen, cell-based, CHO-XBP1 luciferase reporter, luminescence, uHTS. IRE1-XBP1 UPR activation; percent of tunicamycin response, DMSO as zero. activation, % at 20 µM. 330,000 compounds, 0.33% hits. AID 463104, 2010;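 active means versus positive control, 20 µM dose yields 30% or more activation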;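 further: 100% = tunicamycin at 10 µg/mL and 0% = DMSO only wells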
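Assay system: CHO-XBP1 luciferase reporter cells; Schedule: 6 h treatment, 37 °C; Detection: glow luminescence from Steady-Glo reagent; Benchmarks: high control tunicamycin 10 µg/mL final, low control DMSO vehicle only.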
CHOP inh – inhibitors of CHOP promoter induction, primary screen, cell-based, unfolded protein response, luciferase reporter. CHO-K1 CHOP-promoter luciferase, tunicamycin-induced, 15-18 h. inhibition, % at 10 µM. 220,000 compounds, 3.8% hits;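 active means compounds that reduced the stress-induced luciferase reporter signal by more than about 70% of percent inhibition, limit read from the data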;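 further: 0% = tunicamycin plus vehicle and 100% = wells without tunicamycin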
TLR4 MyD88 comp – inhibitors of TLR4-MyD88 association in cells, primary screen, cell-based, HeLa CL3-4, BLA complementation, FRET ratio; Toll-like receptor 4 (Homo sapiens) + Myeloid differentiation primary response protein …; inhibition, % at 8.4 µM; HeLa CL3-4 TLR4/MyD88 BLA complementation; AID 861, 2007; 200,000 compounds, 0.18% hits; in the data active means inhibition above about 25%;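 further: 0% = vehicle and 100% = reference inhibitor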
Target sequence (O00206 whole entry, looked up): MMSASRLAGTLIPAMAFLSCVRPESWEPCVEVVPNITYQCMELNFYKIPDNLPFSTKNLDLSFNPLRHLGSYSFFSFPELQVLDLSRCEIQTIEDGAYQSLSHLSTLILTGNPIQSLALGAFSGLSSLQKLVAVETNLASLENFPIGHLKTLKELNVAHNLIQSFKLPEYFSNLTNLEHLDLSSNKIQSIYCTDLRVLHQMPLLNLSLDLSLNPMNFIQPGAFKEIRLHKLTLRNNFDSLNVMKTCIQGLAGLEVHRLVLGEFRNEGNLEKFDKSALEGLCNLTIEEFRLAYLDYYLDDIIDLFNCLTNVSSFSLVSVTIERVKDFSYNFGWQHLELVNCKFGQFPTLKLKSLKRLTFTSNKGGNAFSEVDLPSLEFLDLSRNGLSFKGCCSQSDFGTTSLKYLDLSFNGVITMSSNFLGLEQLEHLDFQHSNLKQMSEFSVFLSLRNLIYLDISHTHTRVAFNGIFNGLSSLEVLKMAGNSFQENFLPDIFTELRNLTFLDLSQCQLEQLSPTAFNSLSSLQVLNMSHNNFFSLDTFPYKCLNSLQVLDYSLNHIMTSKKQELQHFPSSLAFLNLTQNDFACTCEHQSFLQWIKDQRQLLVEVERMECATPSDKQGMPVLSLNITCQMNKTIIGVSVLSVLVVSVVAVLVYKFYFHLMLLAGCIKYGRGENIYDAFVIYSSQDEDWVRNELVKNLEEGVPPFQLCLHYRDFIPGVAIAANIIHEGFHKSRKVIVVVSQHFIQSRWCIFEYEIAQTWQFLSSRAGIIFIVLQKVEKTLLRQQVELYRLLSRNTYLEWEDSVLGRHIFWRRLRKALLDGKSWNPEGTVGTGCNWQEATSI
Target sequence (Q99836 whole entry, looked up): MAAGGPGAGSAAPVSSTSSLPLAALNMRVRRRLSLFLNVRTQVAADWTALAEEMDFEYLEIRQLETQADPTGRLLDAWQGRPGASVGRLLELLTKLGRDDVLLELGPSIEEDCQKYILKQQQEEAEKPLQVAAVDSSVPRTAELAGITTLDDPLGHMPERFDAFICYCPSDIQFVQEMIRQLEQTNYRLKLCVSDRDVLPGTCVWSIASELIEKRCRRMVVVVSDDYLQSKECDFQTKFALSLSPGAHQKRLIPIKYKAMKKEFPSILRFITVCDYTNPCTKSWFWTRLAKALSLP
UPR CHOP act – activators of apoptotic CHOP UPR arm, primary screen, cell-based, CHO-CHOP luciferase reporter, luminescence, uHTS; AID 449763, 2010; UPR activation; percent of tunicamycin response over DMSO baseline; activation, % at 10 µM; 330,000 compounds, 0.34% hits;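 active means at 10 µM dose, activation of 40% or more, normalized to positive control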;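 further: 100% = tunicamycin at 10 µg/mL and 0% = DMSO alone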
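Material: CHO-CHOP cells, stable luciferase reporter of PERK-eIF2a-CHOP signalling; quantity: 500 reporter cells seeded per well; buffer or medium: F12 medium containing 10% fetal bovine serum; compound: one dose, 10 µM in 0.5% DMSO; incubation: 6 h compound treatment, 37 °C; measured by: Steady-Glo luciferase luminescence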
NOD2 RIPK2 PPI – NOD2-RIPK2 binding disruptors in cells, primary screen, fluorescence, CHO cells, BLA complementation. Receptor-interacting serine/threonine-protein kinase 2 (Homo sapiens), O43353. CCF4 ratio. inhibition, % at 4.98 µM. 360,000 compounds, 0.38% hits. AID 624267, 2012; in the data active means inhibition above about 21%;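 further: 0% = vehicle only and 100% = reference blocker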
NOD2-RIPK2 conf – NOD2-RIPK2 binding disruptors, retest, confirmation, fluorescence, CHO cells, BLA complementation, triplicate; shares compounds with NOD2 RIPK2 PPI; CCF4 FRET; inhibition, % at 4.98 µM; 1,200 compounds, 70% hits; AID 624370, 2012;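 active means mean inhibition across replicates above a set limit taken from the earlier primary screen, cut at about 21% in these data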;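 further: 0% = DMSO-only wells and the high end = clavulanate BLA-blocked wells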
BLA counter – counter-screen for NOD2-RIPK2 interaction inhibitors: BLA reporter. shares compounds with NOD2 RIPK2 PPI. 1,200 compounds, 57% hits. AID 624371. inhibition, % at 4.98 µM. CHO BLA reporter, CCF4 FRET ratio, counterscreen;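 active means mean inhibition above the low-control mean inhibition plus three low-control SD, cut at about 11% in these data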;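 further: 0% = DMSO only wells and 100% = clavulanate high control wells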
Active calls of the source: *; / = not tested or not shown. The entries come from a sample that favours hits as a whole.

SMILES	TLR9-MyD88 block	UPR XBP1 act	CHOP inh	TLR4 MyD88 comp	UPR CHOP act	NOD2 RIPK2 PPI	NOD2-RIPK2 conf	BLA counter
COc1ccccc1N1C(=O)C2C(C(=O)c3ccccc3)=NN(c3ccc(C)cc3)C2C1=O (centres undefined)	/	11	-10	/	1	27*	67*	67*
CCc1nc(SCC(=O)N2CCCCC2)c2c(=O)n(C)c(=O)n(C)c2n1	-1	-1	/	/	-3	-12	/	/
CCOC(=O)C1=C(CSCC(=O)OC)NC(=O)NC1c1cc(C)ccc1C (centres undefined)	-4	-2	16	6	-2	0	/	/
Cn1cc(C(N)=O)c2ccccc21	1	-2	18	-7	-1	-16	/	/
O=C(NCc1ccc(Cl)cc1)c1cccc2c1C(=O)N(CC1CCCO1)C2 (centres undefined)	-6	-4	/	/	0	39*	3	-1
COc1ccccc1Cc1c(C(C)(C)C)nc2cc(C)c(Br)c(C)n12	/	/	/	/	/	24*	-3	12*
CCOC(=O)Nc1ccc2c3c(cccc13)-c1ccccc1-2	16	/	/	/	/	34*	31*	47*
O=[N+]([O-])c1ccc2nc(NN=Cc3ccc(O)cc3)sc2c1	8	/	/	/	/	23*	25*	32*
COc1ccc(NC(=O)C(C2CC2)n2c(=O)c(-c3cc4ccccc4[nH]3)nc3ccccc32)cc1 (centres undefined)	/	/	/	/	/	46*	40*	67*
Cc1cnc(CNC(=O)c2ccc(OC3CCN(C(=O)C4CC4)CC3)cc2)cn1	3	-3	43	-10	0	-13	/	/
COc1ccc(/C=C/C(=O)c2cc(F)ccc2OC(=O)c2ccccc2OC)cc1OC	4	/	-64	13	/	22*	22*	1
CCOC(=O)[C@]12CCCC=C1N(Cc1cccc3ccccc13)C(=O)[C@H](CC(=O)NCCCN1CCCC1=O)C2	/	/	/	/	/	-3	/	/
COc1ccc(/C=C/C(=O)c2cc(F)ccc2OC(=O)c2ccccc2)cc1OC	1	22	/	7	3	26*	18	-2
CCCn1c(SCC(=O)NCCc2ccccc2)nnc1-c1ccccn1	6	0	29	4	-3	-8	/	/
Cc1ccc(S(=O)(=O)N2C(=O)C(C)SC2=Nc2ccccc2)cc1 (centres undefined)	2	-1	-14	-1	2	41*	-4	-1
COc1ccc(CNC(=O)COc2cc(=O)n(C)c3ccccc23)cc1	-14	-1	-3	-2	3	25*	-2	-3
O=[N+]([O-])c1ccc(N/N=C/c2cccc(O)c2)cc1	7	5	/	/	6	22*	24*	32*
COc1cccc(CNC(=O)CCCn2nc(C)n3c(cc4sccc43)c2=O)c1	0	-2	/	/	-1	-6	/	/
COc1ccc(CNC(=O)c2c(C)oc3c2C(=O)c2ccccc2C3=O)cc1	-11	3	-21	-12	7	3	/	/
CCc1ccc(N2CC(C)Cn3c2nc2c3c(=O)[nH]c(=O)n2C)cc1 (centres undefined)	-12	-1	/	/	5	-3	/	/
Clc1nc(-c2ccccc2)cc(-c2ccc(Br)cc2)n1	-11	4	/	-1	1	-8	/	/
